# Measurements from different studies.
# BTK: Tyrosine-protein kinase BTK (BTK, Homo sapiens, UniProt Q06187)
# COQ8A: Atypical kinase COQ8A, mitochondrial (COQ8A, Homo sapiens, UniProt Q8NI60)
SMILES,target,assay,setting,measurement,value
C#Cc1cc(-c2cc(Nc3nc(N[C@@H](C)c4ccc(F)cn4)ncc3Cl)n[nH]2)ccc1C=O,"Mitogen-activated protein kinase 12 (MAPK12, Homo sapiens, UniProt P53778)","enzyme activity, inhibitor",0.2 µM,inhibition,1.88%
COc1ccc2oc(-c3ccc4nc(N)oc4c3)c/c(=N\c3ccccc3NC(=O)CCN)c2c1,BTK,binding,1 µM,remaining binding,96%
C1=C/COCc2cc(ccc2OCCN2CCCC2)Nc2nccc(n2)-c2cccc(c2)COC/1,"Myosin light chain kinase, smooth muscle (MYLK, Homo sapiens, UniProt Q15746)",binding,0.1 µM,remaining binding,83%
C[C@H](NC(=O)C(=O)Nc1ccccc1C(C)(C)C)C(=O)N[C@@H](CC(=O)O)C(=O)COc1c(F)c(F)cc(F)c1F,"Caspase-8 (CASP8, Homo sapiens, UniProt Q14790)","enzyme activity, inhibitor",,kinact/KI,2.74e+06 M⁻¹ s⁻¹
[2H]c1cc(C)c(NC(=O)c2cnc(Nc3cc(N4CCCCC4)nc(C)n3)s2)c(Cl)c1,BTK,"enzyme activity, inhibitor, mobility shift",100 pM,inhibition,> 50%
O=C(COc1ccc(Cl)c(F)c1)NC12CC(NC(=O)c3cnc(C(F)F)cn3)(C1)C2,"Translation initiation factor eIF2B subunit beta/Translation initiation factor eIF2B subunit delta (Homo sapiens, UniProt P49770+Q9UI10)","ligand displacement, TR-FRET",100 µM,inhibition,100%
Cc1cc(-c2ccnc3[nH]cc(F)c23)cc(F)c1[C@@]1(O)[C@H](C)CN(C(=O)CN)C[C@@H]1C,"RAC-beta serine/threonine-protein kinase (AKT2, Homo sapiens, UniProt P31751)","enzyme activity, inhibitor",15 nM,remaining activity,94.5%
N#Cc1ccc(NC(=O)Nc2ccccc2)cc1,COQ8A,"cell-free assay, competition with immobilised ligand",25 µM,remaining binding,96%
Cc1nc(Nc2ncc(C(=O)Nc3c(C)cccc3Cl)s2)cc(N2CC[C@@H](O)C2)n1,BTK,"enzyme activity, inhibitor, mobility shift",1 nM,inhibition,74%
C#Cc1cnc(Nc2ccnc(CO)c2)nc1Nc1ccccc1S(C)(=O)=NC#N (centres unmarked),COQ8A,cell-free assay,1 µM,remaining signal,97%
Cc1nc(Nc2ncc(C(=O)Nc3c(C)cccc3Cl)s2)cc(N2CC[C@@H](N)C2)n1,BTK,"enzyme activity, inhibitor, mobility shift",1 nM,inhibition,71%
CCCCC(=O)Nc1ccc(-c2ccc3ncn(CCC)c(=O)c3c2)cn1,"Mast/stem cell growth factor receptor Kit (KIT, Homo sapiens, UniProt P10721, T670I/V559D)","binding, competition with immobilised ligand",0.5 µM,remaining binding,79%
[2H]c1cc(C)c(NC(=O)c2cnc(Nc3cc(N4CC[C@H](O)C4)nc(C)n3)s2)c(Cl)c1,BTK,"enzyme activity, inhibitor, mobility shift",1 nM,inhibition,72%
Cc1cc(O)c(-c2ccc([C@@H](C)CN(C)C)cc2)c2c1[nH]c(=O)c1sccc12,"Ribosomal protein S6 kinase alpha-5, N-terminal kinase domain (RPS6KA5, Homo sapiens, UniProt O75582)","enzyme activity, inhibitor",0.1 µM,inhibition,3.82%
